Data set [1] can be described thus: Kinetic aqueous solubility of the compound in pH 7.4 phosphate buffered saline incubated for 24 hrs under shaking condition by HPLC analysis. It is filed as physicochemical. Particulars: read-out: Kinetic_solubility. The procedure, abridged: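 Dry powder shaken 24 h at 25 °C in 0.1 M phosphate buffer, pH 7.4, then filtered through a 0.45 µm membrane. Concentration determined by HPLC against a standard of the compound in DMSO. Mean of three separate assays in triplicate.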

The nature of data set [2]: Toxicity in complete freund's adjuvant-induced DBA/1 mouse arthritis model assessed as effect on appetite at 0.2 mg/kg, po qd administered starting from 29 day post-CFA challenge and measured on day 29, 33, 36, 40 and 43. It is filed as organism-based. The settings on record: in vivo, 696 h. An outline of the steps:
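CIA in male DBA/1 mice: intradermal bovine type II collagen in CFA on day 0, collagen II in IFA boost on day 20. Randomized on day 29 and given oral doses once daily (n=6 per group) alongside vehicle and naive groups. Body weights recorded over the study days.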

Data set [3] concerns the target Tyrosine-protein kinase BTK (Homo sapiens, UniProt Q06187). Nature of the data set: Reversible inhibition of FAM-labeled peptide binding to full-length human N-terminal GST-tagged BTK (2 to 659 residues) expressed in baculovirus infected Sf21 insect cells at preincubated for 10 mins followed by FAM-labeled peptide addition and measured by off-chip mobility shift assay.

Results on 4 molecules are retold here after ChEMBL document CHEMBL4334447, “Discovery of 4-Aminoquinoline-3-carboxamide Derivatives as Potent Reversible Bruton's Tyrosine Kinase Inhibitors for the Treatment of Rheumatoid Arthritis” (J Med Chem, 2019).

pIC50: −log10 of the molar value. In brackets after ≈: the same amount, converted by molar mass.

Sequence of Tyrosine-protein kinase BTK (Q06187 whole entry, the tested form may be a part): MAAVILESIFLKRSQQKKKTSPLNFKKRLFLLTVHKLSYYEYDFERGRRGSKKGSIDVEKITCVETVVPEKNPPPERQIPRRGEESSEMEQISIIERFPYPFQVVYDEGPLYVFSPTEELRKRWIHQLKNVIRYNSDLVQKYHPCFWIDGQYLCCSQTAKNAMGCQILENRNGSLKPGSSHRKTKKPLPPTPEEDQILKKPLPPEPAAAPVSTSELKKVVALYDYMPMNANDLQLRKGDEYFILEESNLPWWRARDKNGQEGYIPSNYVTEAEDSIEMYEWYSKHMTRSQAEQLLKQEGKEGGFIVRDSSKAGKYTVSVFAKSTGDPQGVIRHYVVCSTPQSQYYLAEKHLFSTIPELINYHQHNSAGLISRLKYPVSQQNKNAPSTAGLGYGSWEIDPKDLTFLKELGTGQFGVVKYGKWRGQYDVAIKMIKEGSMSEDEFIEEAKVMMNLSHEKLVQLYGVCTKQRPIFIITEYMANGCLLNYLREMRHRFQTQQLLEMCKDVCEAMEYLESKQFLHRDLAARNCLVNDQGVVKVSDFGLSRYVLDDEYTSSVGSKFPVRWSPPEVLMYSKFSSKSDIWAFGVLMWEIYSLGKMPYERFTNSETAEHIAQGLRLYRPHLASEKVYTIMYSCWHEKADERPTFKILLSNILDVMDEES

As to `Cc1cc2cn[nH]c2cc1-c1cccc2c(N)c(C(N)=O)nnc12`, in data set [1], the solubility kinetic at 24 h is less than 0.05 µg/mL.

As for `C[C@@H]1C[C@H]2[C@@H]3CCC4=CC(=O)C=C[C@]4(C)[C@@]3(F)[C@@H](O)C[C@]2(C)[C@@]1(O)C(=O)CO` [DEXAMETHASONE], the Activity result in data set [2] is recorded as “Toxic”. Broadly, the pIC50 is −log10 of the IC50, conventionally taken in molar units. Take `Cc1cc2cn[nH]c2cc1-c1ccc(F)c2c(N)c(C(N)=O)cnc12`: the solubility kinetic at 24 h in data set [1] was found to be 5.2 µg/mL (≈ 15.5 µM). The pIC50 in data set [3] was 7.94. For the molecule `Cc1cc2cn[nH]c2cc1-c1cccc2c(N)c(C(N)=O)cnc12`, in data set [1], the solubility kinetic at 24 h was 10.5 µg/mL (≈ 33.1 µM). The negative logarithm of the IC50 (pIC50) in data set [3] was 7.14.
